Test results as given in paper PMC5267326 (Chemical Science, 2015).

Experiments:
[1] = system: FGF2 binding to cell surface heparan sulfate (wild-type CHO cells); experiment: Inhibition of FGF2 binding to cell surface HS on wild-type CHO cells; conditions: for IC50: read-out: IC50 against FGF2 binding, biotinylated FGF2 2.5 nM, on ice, mean ± SD of n = 3–4; for inhibition of FGF2 binding (in words): up to 100 μM
Outline: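 Wild-type CHO cells grown to confluence in F12/10% FBS, lifted enzyme-free and washed in PBS. Pre-incubated with test compound in PBS/0.1% BSA for 10 min on ice. Biotinylated FGF2 (2.5 nM) added for 30 min on ice. After washing, detected with streptavidin-PE-Cy5 or streptavidin-Cy5 by flow cytometry as geometric mean fluorescence. Expressed as % of binding without compound and plotted against concentration.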

[2] = system: soluble RAGE (sRAGE) binding to cell surface HS; experiment: Inhibition of sRAGE binding to cell surface HS on CHO cells; conditions: for sRAGE binding inhibition at 10 μM (in words): 10 μM compound, cell surface HS
Outline: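 CHO cells lifted enzyme-free and washed in PBS. Test compound at 10 μM pre-incubated in PBS/0.1% BSA for 10 min on ice. Biotinylated sRAGE (2 μg mL−1) added for 1 h on ice. After washing, bound protein detected with streptavidin-PE-Cy5 or streptavidin-Cy5 by flow cytometry as geometric mean fluorescence. Reported relative to no-compound binding, means ± SD.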

[3] = cited from earlier work
[4] = In vivo neutralization of fondaparinux in mice; conditions: fondaparinux 0.5 mg kg^–1 s.c., 16 mg kg^–1 i.v.
Outline: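 Wild-type mice (8 weeks, ~20–30 g), n = 3 per group. Baseline tail bleed 30 min before dosing. Fondaparinux 0.5 mg kg−1 in PBS given s.c. After 10 min, tail-vein i.v. dosing of test compound (16 mg kg−1, DMSO–water), DMSO–H2O vehicle or protamine (16 mg kg−1, PBS). Blood drawn 5 min later into 3.2% citrate. Plasma anti-FXa colorimetric assay (405 nm) read against a calibration curve. Means ± SD.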

Molecule | IC50 [1] [µM] | sRAGE binding inhibition at 10 μM (in words) [2] | also measured
Cc1cc(N)c2cc(NC(=S)Nc3ccc4nc(C)cc(N)c4c3)ccc2n1 [Thio surfen (4), N,N′-bis-(4-amino-2-methyl-6-quinolyl)-thiourea] | 8 ± 0.2 | – | –
Cc1ccc2cc(NC(=O)Nc3ccc4nc(C)ccc4c3)ccc2n1 [Deaminated surfen (6), 1,3-Bis(2-methylquinolin-6-yl)urea] | > 100 | no inhibitory activity | –
Cc1cc(N)c2cc(NC(N)=O)ccc2n1 [Hemisurfen (2), 4-Amino-2-methyl-6-quinolyl-urea] | > 100 | no inhibitory activity | inhibition of FGF2 binding (in words) [1]: did not inhibit
CC(=O)Nc1ccc2nc(C)cc(N)c2c1 [Acetyl-hemisurfen (3), 6-acetamido-4-aminoquinaldine] | > 100 | no inhibitory activity | inhibition of FGF2 binding (in words) [1]: did not inhibit; IC50 ([2]; read-out: IC50 inhibition of sRAGE binding to HS, CHO cells, biotinylated sRAGE 2 μg mL^–1): > 100 µM
Nc1ccnc2ccccc12 [4-aminoquinoline] | – | – | pKa of the protonated form [3]: ~8.5
protamine | – | – | neutralizing fondaparinux in vivo (in words) [4]: ineffective
COc1cc(C)nc2ccc(NC(=O)Nc3ccc4nc(C)cc(OC)c4c3)cc12 [Methoxy surfen (5), 1,3-bis(4-methoxy-2-methyl-quinolin-6-yl)urea] | > 100 | – | –
